Data published in ChEMBL document CHEMBL1125600, “Sulfonylbenzoyl-nitrostyrenes: potential bisubstrate type inhibitors of the EGF-receptor tyrosine protein kinase” (J Med Chem, 1991).

What was measured:
[1] = Inhibition of the protein kinase C.
[2] = Antiproliferative activity tested by using EGF- stimulated cellular proliferation of balb/MK mouse epidermal keratinocytes (balb/MK cells)
[3] = molecular target: Epidermal growth factor receptor (Homo sapiens, UniProt P00533); assay: Inhibition of the epidermal growth factor receptor expressed in A431 cell line
[4] = molecular target: Tyrosine-protein kinase ABL (Homo sapiens, UniProt P00519+P42684); assay: Inhibition of recombinant v-Abl tyrosine kinase.; type: protein assay
How it was run: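 The reaction contained 20 mM Tris pH 7.5, 10 mM MgCl2, 10 µM [γ-32P]ATP and about 50 ng enzyme. Compounds were in DMSO. Reactions were stopped with trichloroacetic acid and aliquots were spotted on P81 paper.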

Chain of Epidermal growth factor receptor (P00533 whole entry): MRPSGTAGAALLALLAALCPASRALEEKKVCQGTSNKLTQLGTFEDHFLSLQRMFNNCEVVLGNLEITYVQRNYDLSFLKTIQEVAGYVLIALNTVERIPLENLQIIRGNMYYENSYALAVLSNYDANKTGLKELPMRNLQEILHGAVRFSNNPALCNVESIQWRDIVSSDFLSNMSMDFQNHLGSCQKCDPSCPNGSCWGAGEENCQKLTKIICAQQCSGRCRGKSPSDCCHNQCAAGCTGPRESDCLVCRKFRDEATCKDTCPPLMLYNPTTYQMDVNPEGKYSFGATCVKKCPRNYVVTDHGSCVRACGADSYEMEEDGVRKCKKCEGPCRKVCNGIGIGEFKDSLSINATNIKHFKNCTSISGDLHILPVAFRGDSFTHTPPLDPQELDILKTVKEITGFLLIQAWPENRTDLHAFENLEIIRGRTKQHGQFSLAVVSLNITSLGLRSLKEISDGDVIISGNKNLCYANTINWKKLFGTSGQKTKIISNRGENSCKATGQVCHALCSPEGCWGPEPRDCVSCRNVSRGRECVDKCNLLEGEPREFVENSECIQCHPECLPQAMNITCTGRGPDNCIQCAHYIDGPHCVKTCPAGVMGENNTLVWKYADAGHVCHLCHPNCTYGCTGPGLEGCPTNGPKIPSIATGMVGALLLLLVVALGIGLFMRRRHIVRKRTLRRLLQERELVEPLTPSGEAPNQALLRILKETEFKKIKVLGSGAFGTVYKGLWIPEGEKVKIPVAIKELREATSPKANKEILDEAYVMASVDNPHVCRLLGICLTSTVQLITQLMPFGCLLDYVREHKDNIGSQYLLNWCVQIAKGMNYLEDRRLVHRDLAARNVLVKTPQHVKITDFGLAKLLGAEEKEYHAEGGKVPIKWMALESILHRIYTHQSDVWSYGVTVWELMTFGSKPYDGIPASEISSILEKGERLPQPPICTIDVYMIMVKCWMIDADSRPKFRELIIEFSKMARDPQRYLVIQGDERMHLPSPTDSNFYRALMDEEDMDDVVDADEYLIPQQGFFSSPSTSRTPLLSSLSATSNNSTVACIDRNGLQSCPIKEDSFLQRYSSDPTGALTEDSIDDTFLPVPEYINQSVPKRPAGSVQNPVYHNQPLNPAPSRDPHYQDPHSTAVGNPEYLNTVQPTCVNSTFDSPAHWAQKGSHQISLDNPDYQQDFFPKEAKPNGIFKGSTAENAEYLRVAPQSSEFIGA

Compound | IC50 [1] | IC50 [3] | IC50 [4] | IC50 [2]
C[C@@H](NC(=O)c1ccc(S(=O)(=O)Oc2ccc(/C=C/[N+](=O)[O-])cc2)cc1)C(=O)N[C@H](C)C(=O)NCCNC(=O)OC(C)(C)C | > 500 µM | > 50 µM |  | > 50 µM
C[C@@H](NC(=O)c1ccc(S(=O)(=O)Oc2ccc(/C=C/[N+](=O)[O-])cc2)cc1)C(=O)N[C@H](C)C(=O)OC(C)(C)C | > 450 µM | 40 µM | > 100 µM | 2.7 µM
COc1cc(/C=C/[N+](=O)[O-])ccc1O | > 500 µM | 7.9 µM | > 100 µM | 3.5 µM
O=[N+]([O-])/C=C/c1ccc(O)c(O)c1 | > 500 µM | 8.8 µM | 100 µM | 2.9 µM
C/C(=C\c1ccc(O)c(O)c1)[N+](=O)[O-] | > 500 µM | 9.4 µM | 100 µM | 2.1 µM
Nc1ncnc2c1ncn2[C@@H]1O[C@H](COC(=O)c2ccc(S(=O)(=O)Oc3ccc(/C=C/[N+](=O)[O-])cc3)cc2)[C@@H](O)[C@H]1O | 13 µM | 0.6 µM | > 100 µM | 61 µM
O=[N+]([O-])/C=C/c1ccc(O)cc1 | > 500 µM | 10.1 µM | > 100 µM | 4.8 µM
C[C@@H](NC(=O)[C@@H](C)NC(=O)c1ccc(S(=O)(=O)Oc2ccc(/C=C/[N+](=O)[O-])cc2)cc1)C(=O)O | > 100 µM | 7 µM | 35 µM | > 50 µM
C[C@@H](NC(=O)c1ccc(S(=O)(=O)Oc2ccc(/C=C/[N+](=O)[O-])cc2)cc1)C(=O)N[C@H](C)C(=O)NCCN | 250 µM | 17 µM | 15 µM | > 50 µM
NCCNC(=O)c1ccc(S(=O)(=O)Oc2ccc(/C=C/[N+](=O)[O-])cc2)cc1 | 60 µM | 5.4 µM | 5 µM | 32 µM
CCCCNC(=O)c1ccc(S(=O)(=O)Oc2ccc(C=O)cc2)cc1 |  | > 100 µM |  | > 50 µM

More lines, in order of falling IC50 [3], values ahead:

IC50 [1] | IC50 [3] | IC50 [4] | Compound | IC50 [2]
> 500 µM | 4.8 µM | > 100 µM | CCCCNC(=O)c1ccc(S(=O)(=O)Oc2ccc(/C=C/[N+](=O)[O-])cc2)cc1 | 3.8 µM
> 500 µM | 4 µM |  | CNC(=O)c1ccc(S(=O)(=O)Oc2ccc(/C=C(\C)[N+](=O)[O-])cc2OC)cc1 | 2.1 µM
> 500 µM | 2.8 µM | 40 µM | COc1cc(/C=C/[N+](=O)[O-])ccc1OS(=O)(=O)c1ccc(C(=O)O)cc1 | 35 µM
 | 1.8 µM | > 100 µM | COC(=O)c1ccc(S(=O)(=O)Oc2ccc(/C=C/[N+](=O)[O-])cc2)cc1O | 5.7 µM
> 500 µM | 1.5 µM | > 100 µM | COC(=O)c1ccc(S(=O)(=O)Oc2ccc(/C=C/[N+](=O)[O-])cc2)cc1 | 12 µM
320 µM | 1.4 µM | > 100 µM | CC(C)(C)OC(=O)NCCNC(=O)c1ccc(S(=O)(=O)Oc2ccc(/C=C/[N+](=O)[O-])cc2)cc1 | 4.8 µM
340 µM | 1.3 µM | > 100 µM | CC(C)(C)NC(=O)c1ccc(S(=O)(=O)Oc2ccc(/C=C/[N+](=O)[O-])cc2)cc1 | 2.1 µM
> 500 µM | 1 µM | 100 µM | O=C(O)c1ccc(S(=O)(=O)Oc2ccc(/C=C/[N+](=O)[O-])cc2)cc1 | > 50 µM
10 µM | 0.5 µM | 100 µM | COc1cc(/C=C/[N+](=O)[O-])ccc1OS(=O)(=O)c1ccc(C(=O)OC[C@H]2O[C@@H](n3cnc4c(N)ncnc43)[C@H](O)[C@@H]2O)cc1 | 45 µM
290 µM | 0.4 µM | 35 µM | CNC(=O)c1ccc(S(=O)(=O)Oc2ccc(/C=C/[N+](=O)[O-])cc2)cc1 | 5.2 µM
> 500 µM | 0.31 µM | 100 µM | O=C(O)c1ccc(S(=O)(=O)Oc2ccc(/C=C/[N+](=O)[O-])cc2)c(O)c1 | > 50 µM
500 µM | 0.054 µM | 27 µM | O=C(O)c1ccc(S(=O)(=O)Oc2ccc(/C=C/[N+](=O)[O-])cc2)cc1O | > 50 µM
